Data as given in ChEMBL document CHEMBL4680253, “Hybrids of MEK inhibitor and NO donor as multitarget antitumor drugs” (Eur J Med Chem, 2020).
Activity calls are given as the source filed them. The calls are words filed in the database; no cut-off is given here.

Experiments:
[1] = Antiproliferative activity against human A375 cells harboring BRAF V600E mutant assessed as inhibition of cell viability after 96 hrs by Celltiter-Glo assay; type: functional, cell-based, A375/R; details: A-375, 96 h
MDA-MB-231 [2] = assay: Antiproliferative activity against human MDA-MB-231 cells harboring KRAS G13D/BRAF G464V mutant assessed as inhibition of cell viability after 96 hrs by Celltiter-Glo assay; type: functional, cell-based; details: MDA-MB-231, 96 h
HCT-116 = assay: Antiproliferative activity against human HCT116 cells harboring KRAS G13D mutant assessed as inhibition of cell viability after 96 hrs by Celltiter-Glo assay; type: functional, cell-based; details: HCT-116, 96 h
A549 = assay: Antiproliferative activity against human A549 cells harboring KRAS G12S mutant assessed as inhibition of cell viability after 96 hrs by Celltiter-Glo assay; type: functional, cell-based; details: A549, 96 h
HL-60 = assay: Antiproliferative activity against human HL60 cells harboring NRAS […] mutant assessed as inhibition of cell viability after 96 hrs by Celltiter-Glo assay; type: functional, cell-based; details: HL-60, 96 h
[3] = Prodrug release in human HCT-116 cells assessed as increase in intracellular NO level at 100 uM measured after 2 hr by DAF-FM DA reagent based laser confocal scanning microscopy; details: hct-116, 2 h
MDA-MB-231 [4] = assay: Induction of apoptosis in human MDA-MB-231 cells assessed as late apoptotic cells at 10 uM incubated for 24 hrs by AnnexinV-FITC and propidium iodide staining based flow cytometry (reference value: 3.54%); type: functional
[5] = target: T1, Dual specificity mitogen-activated protein kinase kinase; MEK1/2 (Homo sapiens) (UniProt P36507+Q02750); assay: Inhibition of MEK in human MDA-MB-231 cells assessed as reduction in MEK phosphorylation incubated for 2 hrs by Western blot analysis; type: cell-based; details: dose 0.1-10 µM
T1 sequence (P36507 whole entry, looked up): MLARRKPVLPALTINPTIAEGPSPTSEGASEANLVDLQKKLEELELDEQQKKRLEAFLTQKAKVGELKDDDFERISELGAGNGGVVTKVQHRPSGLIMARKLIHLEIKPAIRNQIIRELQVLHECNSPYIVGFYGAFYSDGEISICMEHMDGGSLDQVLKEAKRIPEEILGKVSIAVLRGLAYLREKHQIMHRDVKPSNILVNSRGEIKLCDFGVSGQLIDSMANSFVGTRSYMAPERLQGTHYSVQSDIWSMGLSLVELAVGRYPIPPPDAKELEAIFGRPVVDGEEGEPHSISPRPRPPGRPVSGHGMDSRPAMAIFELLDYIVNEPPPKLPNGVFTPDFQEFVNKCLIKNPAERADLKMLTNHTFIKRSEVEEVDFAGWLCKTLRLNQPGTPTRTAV
T1 sequence (Q02750 whole entry, looked up): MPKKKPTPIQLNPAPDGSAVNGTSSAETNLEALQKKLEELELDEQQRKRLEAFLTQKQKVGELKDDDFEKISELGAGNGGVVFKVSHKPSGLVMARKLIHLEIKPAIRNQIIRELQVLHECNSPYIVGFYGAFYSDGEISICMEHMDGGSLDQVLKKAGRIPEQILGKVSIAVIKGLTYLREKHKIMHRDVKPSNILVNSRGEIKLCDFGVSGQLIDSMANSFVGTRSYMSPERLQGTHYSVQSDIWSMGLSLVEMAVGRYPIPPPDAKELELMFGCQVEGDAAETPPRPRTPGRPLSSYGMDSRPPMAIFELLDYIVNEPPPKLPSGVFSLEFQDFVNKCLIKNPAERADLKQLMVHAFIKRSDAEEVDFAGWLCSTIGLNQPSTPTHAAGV

[6] = target: T1, Dual specificity mitogen-activated protein kinase kinase; MEK1/2 (Homo sapiens); assay: Inhibition of MEK in human MDA-MB-231 cells assessed as reduction in ERK phosphorylation incubated for 2 hrs by Western blot analysis; type: cell-based; details: dose 0.1-10 µM
[7] = target: T1, Dual specificity mitogen-activated protein kinase kinase; MEK1/2 (Homo sapiens); assay: Inhibition of MEK in human MDA-MB-231 cells assessed as reduction in ERK phosphorylation at 1 to 10 uM incubated for 2 hrs by Western blot analysis; type: cell-based; details: dose 1-10 µM
How it was run: (§1)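 MDA-MB-231 in RPMI-1640 with 10% FBS. Dose series at 1, 3 and 10 µM for 2 h or 24 h; time course at 1 µM or 10 µM over several time points. RIPA lysates with protease/phosphatase inhibitors, equal protein on 4-20% SDS-PAGE, PVDF transfer, 5% milk block. Probed overnight at 4 °C for pMEK, MEK, pERK and ERK, then HRP secondary.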

[8] = target: T1, Dual specificity mitogen-activated protein kinase kinase; MEK1/2 (Homo sapiens); assay: Inhibition of MEK in human MDA-MB-231 cells assessed as reduction in MEK phosphorylation at 1 to 10 uM incubated for 2 hrs by Western blot analysis; type: cell-based; details: dose 1-10 µM; how it was run: as §1
Vero = assay: Cytotoxicity against African green monkey Vero cells assessed as reduction in cell viability after 96 hrs by Celltiter-Glo assay; type: cell-based; details: Chlorocebus sabaeus
How it was run: (§2)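 Cells kept at 37 °C in humidified 5% CO2 with 10% FBS; Vero in DMEM, HL7702 in RPMI-1640. Compounds added to plated cells and incubated 96 h at 37 °C. Viability read by CellTiter-Glo reagent added directly to the wells. IC50 fitted from the readings.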

L02 = assay: Cytotoxicity against human HL7702 cells assessed as reduction in cell viability after 96 hrs by Celltiter-Glo assay; type: cell-based; details: L02, 96 h; how it was run: as §2
MDA-MB-231 [9] = assay: Induction of apoptosis in human MDA-MB-231 cells assessed as viable cells at 1 uM incubated for 24 hrs by AnnexinV-FITC and propidium iodide staining based flow cytometry (reference value: 90.962%); type: functional; details: read-out: Activity
MDA-MB-231 [10] = assay: Induction of apoptosis in human MDA-MB-231 cells assessed as early apoptotic cells at 1 uM incubated for 24 hrs by AnnexinV-FITC and propidium iodide staining based flow cytometry (reference value: 4.4%); type: functional
MDA-MB-231 [11] = assay: Induction of apoptosis in human MDA-MB-231 cells assessed as late apoptotic cells at 1 uM incubated for 24 hrs by AnnexinV-FITC and propidium iodide staining based flow cytometry (reference value: 3.54%); type: functional
MDA-MB-231 [12] = assay: Induction of apoptosis in human MDA-MB-231 cells assessed as necrotic cells at 1 uM incubated for 24 hrs by AnnexinV-FITC and propidium iodide staining based flow cytometry (reference value: 1.084%); type: functional
MDA-MB-231 [13] = assay: Induction of apoptosis in human MDA-MB-231 cells assessed as viable cells at 10 uM incubated for 24 hrs by AnnexinV-FITC and propidium iodide staining based flow cytometry (reference value: 90.962%); type: functional; details: read-out: Activity
MDA-MB-231 [14] = assay: Induction of apoptosis in human MDA-MB-231 cells assessed as early apoptotic cells at 10 uM incubated for 24 hrs by AnnexinV-FITC and propidium iodide staining based flow cytometry (reference value: 4.4%); type: functional
MDA-MB-231 [15] = assay: Induction of apoptosis in human MDA-MB-231 cells assessed as necrotic cells at 10 uM incubated for 24 hrs by AnnexinV-FITC and propidium iodide staining based flow cytometry (reference value: 1.084%); type: functional
[16] = target: T1, Dual specificity mitogen-activated protein kinase kinase; MEK1/2 (Homo sapiens); assay: Inhibition of MEK in human MDA-MB-231 cells assessed as reduction in MEK phosphorylation at 1 uM by Western blot analysis; type: cell-based; details: time 1-6 hrs, TDE = time-dependent effect; how it was run: as §1
[17] = target: T1, Dual specificity mitogen-activated protein kinase kinase; MEK1/2 (Homo sapiens); assay: Inhibition of MEK in human MDA-MB-231 cells assessed as reduction in ERK phosphorylation at 1 uM by Western blot analysis; type: cell-based; details: time 1-6 hrs, TDE = time-dependent effect; how it was run: as §1
[18] = target: T1, Dual specificity mitogen-activated protein kinase kinase; MEK1/2 (Homo sapiens); assay: Inhibition of MEK in human MDA-MB-231 cells assessed as reduction in MEK phosphorylation at 1 uM incubated for <=1 hr by Western blot analysis; type: cell-based; details: time hrs <=1; how it was run: as §1
[19] = target: T1, Dual specificity mitogen-activated protein kinase kinase; MEK1/2 (Homo sapiens); assay: Inhibition of MEK in human MDA-MB-231 cells assessed as reduction in ERK phosphorylation at 1 uM incubated for <=1 hr by Western blot analysis; type: cell-based; details: time hrs <=1; how it was run: as §1
[20] = target: T1, Dual specificity mitogen-activated protein kinase kinase; MEK1/2 (Homo sapiens); assay: Inhibition of MEK in human A549 cells assessed as reduction in MEK phosphorylation at 10 uM incubated for 2 hrs by Western blot analysis; type: cell-based
How it was run: (§3)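 A549 cells in RPMI-1640 with 10% FBS, treated 2 h. Cells lysed in RIPA with protease/phosphatase inhibitors on ice for 20 min. Equal protein run on 4-20% SDS-PAGE and blotted to PVDF. Membranes blocked in 5% milk, then probed overnight at 4 °C with rabbit mAbs to pMEK, MEK, pERK and ERK, followed by HRP secondary. GAPDH used as loading control.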

[21] = target: T1, Dual specificity mitogen-activated protein kinase kinase; MEK1/2 (Homo sapiens); assay: Inhibition of MEK in human A549 cells assessed as reduction in ERK phosphorylation at 1 uM incubated for 2 hrs by Western blot analysis; type: cell-based; how it was run: as §3

SMILES | IC50 [1] [nM] | IC50 (MDA-MB-231 [2]) [nM] | IC50 (HCT-116) [nM] | IC50 (A549) [nM] | IC50 (HL-60) [nM] | Drug metabolism [3] | also measured
Cc1c(Cc2cccc(NS(=O)(=O)NCCC#N)c2F)c(=O)oc2cc(OCCOc3no[n+]([O-])c3S(=O)(=O)c3ccccc3)ccc12 | 660 | 270 | 760 | 2610 | 640 | Metabolite_Detected | 
Cc1c(Cc2cccc(NS(=O)(=O)NCCC#N)c2F)c(=O)oc2cc(OCCO)ccc12 | 650 | 5490 | 15400 | > 5000 | 390 | Metabolite_Notdetected | 
COCCNS(=O)(=O)Nc1cccc(Cc2c(C)c3ccc(OCCO)cc3oc2=O)c1F | 360 | 2990 | 6500 | > 5000 | 250 | Metabolite_Notdetected | 
CNS(=O)(=O)Nc1cccc(Cc2c(C)c3ccc(OCCCO)cc3oc2=O)c1F |  | 1900 | 5340 | > 5000 |  | Metabolite_Notdetected | 
CC(=O)Nc1cccc(-n2c(=O)n(C3CC3)c(=O)c3c(Nc4ccc(I)cc4F)n(C)c(=O)c(C)c32)c1 [TRAMETINIB] | 2.4 | 18 | 19 | 460 | 3 |  | 
Cc1c(Cc2cccc(NS(=O)(=O)NC(C)C)c2F)c(=O)oc2cc(OCCO)ccc12 | 150 | 2380 | 5090 | > 5000 | 140 | Metabolite_Notdetected | 
CNS(=O)(=O)Nc1cccc(Cc2c(C)c3ccc(OCCO)cc3oc2=O)c1F | 150 | 2190 | 3470 | > 5000 | 100 | Metabolite_Notdetected | 
CNS(=O)(=O)Nc1cccc(Cc2c(C)c3ccc(OCCCCO)cc3oc2=O)c1F |  | 3200 | 7350 | > 5000 |  | Metabolite_Notdetected | 
CONS(=O)(=O)Nc1cccc(Cc2c(C)c3ccc(OCCO)cc3oc2=O)c1F |  |  |  |  |  | Metabolite_Notdetected | 
CNS(=O)(=O)Nc1cccc(Cc2c(C)c3ccc(OCCCOc4no[n+]([O-])c4S(=O)(=O)c4ccccc4)cc3oc2=O)c1F |  | 34 | 640 | 1350 |  | Metabolite_Detected | Activity (MDA-MB-231 [4]): 6.87%; inhibition [5]: Dose-dependent effect; inhibition [6]: Dose-dependent effect; inhibition [7]: Active; inhibition [8]: Active; IC50 (Vero): 21100 nM; IC50 (L02): 5620 nM; viability at 1 µM (MDA-MB-231 [9]): 61.2%; Activity (MDA-MB-231 [10]): 22.6%; Activity (MDA-MB-231 [11]): 7.65%; Activity (MDA-MB-231 [12]): 8.443%; viability at 10 µM (MDA-MB-231 [13]): 53.7%; Activity (MDA-MB-231 [14]): 24.7%; Activity (MDA-MB-231 [15]): 14.729%; inhibition [16]: Tde; inhibition [17]: Tde; inhibition [18]: Active; inhibition [19]: Active
CNS(=O)(=O)Nc1nccc(Cc2c(C)c3ccc(Oc4ncccn4)cc3oc2=O)c1F [AVUTOMETINIB] | 17 | 170 | 53 | 1240 | 6 | Metabolite_Notdetected | Activity (MDA-MB-231 [4]): 2.37%; inhibition [20]: Active; inhibition [21]: Active; inhibition [7]: Active; inhibition [8]: Active; IC50 (Vero): > 50000 nM; IC50 (L02): 17300 nM; viability at 1 µM (MDA-MB-231 [9]): 88.8%; Activity (MDA-MB-231 [10]): 8.45%; Activity (MDA-MB-231 [11]): 1.92%; Activity (MDA-MB-231 [12]): 0.87%; viability at 10 µM (MDA-MB-231 [13]): 89.7%; Activity (MDA-MB-231 [14]): 7.32%; Activity (MDA-MB-231 [15]): 0.57%
CCNS(=O)(=O)Nc1cccc(Cc2c(C)c3ccc(OCCOc4no[n+]([O-])c4S(=O)(=O)c4ccccc4)cc3oc2=O)c1F | 540 | 180 | 720 | 2570 | 290 | Metabolite_Detected | 
CCNS(=O)(=O)Nc1cccc(Cc2c(C)c3ccc(OCCO)cc3oc2=O)c1F | 200 | 2480 | 5790 | > 5000 | 150 | Metabolite_Notdetected | 
COCCNS(=O)(=O)Nc1cccc(Cc2c(C)c3ccc(OCCOc4no[n+]([O-])c4S(=O)(=O)c4ccccc4)cc3oc2=O)c1F | 540 | 380 | 710 | 2270 | 310 | Metabolite_Detected | 
Cc1c(Cc2cccc(NS(=O)(=O)NCC(F)(F)F)c2F)c(=O)oc2cc(OCCO)ccc12 | 930 | 7720 | 10300 | > 5000 | 780 | Metabolite_Notdetected | 
CONS(=O)(=O)Nc1cccc(Cc2c(C)c3ccc(OCCOc4no[n+]([O-])c4S(=O)(=O)c4ccccc4)cc3oc2=O)c1F | 870 | 310 | 1010 | 3750 | 5640 | Metabolite_Detected | 
Cc1c(Cc2cccc(NS(=O)(=O)NC(C)C)c2F)c(=O)oc2cc(OCCOc3no[n+]([O-])c3S(=O)(=O)c3ccccc3)ccc12 | 970 | 860 | 1230 | 2990 | 550 | Metabolite_Detected | 
CCOC(=O)N1CCN(/[N+]([O-])=N/Oc2ccc([N+](=O)[O-])cc2[N+](=O)[O-])CC1 | 1990 | 2900 | 500 | 690 | 530 | Metabolite_Detected | Activity (MDA-MB-231 [4]): 19.2%; IC50 (Vero): 1160 nM; IC50 (L02): 1990 nM; viability at 10 µM (MDA-MB-231 [13]): 51.2%; Activity (MDA-MB-231 [14]): 27.1%; Activity (MDA-MB-231 [15]): 2.444%
Cc1c(Cc2cccc(NS(=O)(=O)NCC(F)(F)F)c2F)c(=O)oc2cc(OCCOc3no[n+]([O-])c3S(=O)(=O)c3ccccc3)ccc12 | 500 | 130 | 610 | 2510 | 270 | Metabolite_Detected | 
CNS(=O)(=O)Nc1cccc(Cc2c(C)c3ccc(OCCCCOc4no[n+]([O-])c4S(=O)(=O)c4ccccc4)cc3oc2=O)c1F |  | 200 | 2780 | 3490 |  | Metabolite_Detected | IC50 (Vero): 2980 nM; IC50 (L02): 1930 nM
